Bioassay records as filed in PubChem BioAssay.
Only a selection was taken, and hits are over-represented in it overall.
Yeast eIF2B: modulators of yeast eIF2B activity | 0.91% of 27,000 active | inhibition, % at 25 µM (by protocol) | S. cerevisiae eIF2B-epsilon R284H, GCN4-lacZ luminescence;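 active = mutant luminescence inhibited past about 50% while wild type luminescence and mutant growth stay under set limits, limit read from the data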
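Times: 16 h growth with compound at 30 °C, 90 min Beta-Glo step; Assay system: yeast eIF2B-epsilon R284H mutant carrying GCN4–beta-galactosidase fusion; Measure: % inhibition of reporter signal and growth versus controls; Dosing: one concentration, 25 µM, 0.25% DMSO; Buffer or medium: YPD yeast growth medium; Measured by: Beta-Glo luminescence plus absorbance at 595 nm.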
An asterisk follows results filed as active.

SMILES	Yeast eIF2B
O=C(COC(=O)c1ccncc1)Nc1cc(Cl)c(Cl)cc1Cl	12.1
O=C1C2CC=CCC2C(=O)N1Cc1ccccc1 (stereo not given)	2.9
COc1cc2cc(C(c3nnnn3C3CCCCC3)N(C)C3CCCCC3)c(=O)[nH]c2cc1OC (stereo not given)	45.1
Oc1cc(Cc2ccccc2)cnc1CN1CCCCC1	56.3*
Cc1c(O)c(CN2CCCC2)cc2c1oc(=O)c1ccccc12	58.1*
Cc1ccc(C)c(S(=O)(=O)N2CCN(CC(=O)N3CCc4ccccc4C3)CC2)c1	15.7
Cc1cc(/C=C(\C#N)C(=O)NCc2ccco2)c(C)n1C1CCCC1	27.5
O=C1CNC(=O)N1Cc1ccc(Br)cc1	51.0*
CCOc1ccc(NC2=NCC(=O)N2Cc2cccs2)cc1	-2.6
CCCCn1c(SCC(=O)Nc2cc(C)on2)nc2ccccc2c1=O	17.5
C=CCN(C(=O)CCC(=O)O)C1CC(=O)N(c2ccc(OC)cc2)C1=O (stereo not given)	50.4*
COc1ccc(CC(=O)Nc2ccc(S(=O)(=O)Nc3cc(C)on3)cc2)cc1	14.3
COc1ccc(C(C)=O)cc1COc1ccc(-n2cnnn2)cc1	-10.6
O=C(Nc1ccccc1)c1ccc(S(=O)(=O)NCc2ccco2)cc1	43.2
Cc1cc(Nc2ccccc2)nn1C(=O)c1ccc(Br)cc1	13.6
COC(=O)C1=C(N)c2c(F)cccc2C1(C#N)c1ccc(F)cc1 (stereo not given)	14.1
Cc1cnc(NC(=O)CN(C)S(=O)(=O)c2ccc(Cl)cc2)s1	54.3*
COC(=O)C1=C(N)Oc2cc(C)n(CC3CCCO3)c(=O)c2C1c1ccc(Cl)cc1 (stereo not given)	30.2
COc1ccccc1NC(=O)c1ccccc1SC	14.1
CC(C)OC(=O)c1c2nc3ccccc3nc2n2c1[nH]c(=O)c1ccccc12	-12.9
CCCC1CC(C)(c2csc(Nc3ccc(OCC)cc3)n2)OC1=O (stereo not given)	54.0*
CO/N=C(/CS(=O)(=O)c1ccc(C)cc1)c1ccc(OC)cc1	5.9
CC(Sc1nc2ccccc2s1)C(=O)N1CCOCC1 (stereo not given)	33.6
CC(C)Cc1ccc(C#N)c(SCC(N)=O)n1	18.1
COC(=O)c1cccc(COC(=O)c2ccc(CS(=O)(=O)c3ccc(C)cc3)cc2)c1	4.9
SMILES	Yeast eIF2B
CCCn1c(N)c(C(=O)CSc2nc(C)cs2)c(=O)n(C)c1=O	4.2
Cc1c(C(=O)N2CCN(c3ccccc3F)CC2)sc2nc(-c3ccccc3)cn12	60.0*
Cc1csc2nc(CNC(=O)c3ccco3)cn12	-16.2
N#Cc1nc(-c2ccco2)oc1NCCCn1ccnc1	17.2
CC(C)CNC(=O)CCc1c[nH]c2ccccc12	6.9
Cc1nc2c(Br)cc(Br)cc2cc1O	-20.1
Cc1cc(C(=O)CN2C(=O)NC(c3ccccc3)(c3ccccc3)C2=O)c(C)n1Cc1ccccc1	-13.8
CCCOc1ccc2ccccc2c1/C=N/n1c(C)nnc1-n1nc(C)cc1C	15.8
Cc1cccc(OCC(=O)Nc2ccc(N3CCN(S(C)(=O)=O)CC3)cc2)c1	-7.9
COc1ccc2[nH]c(=O)c(CN(Cc3nnnn3Cc3ccc(F)cc3)CC3CCCO3)cc2c1 (stereo not given)	5.2
Cc1ccc(SCC(=O)NC(C)(C)C)cc1	18.6
COc1ccc(C(=O)COC(=O)c2ccc(OC)c(OC)c2)cc1OC	29.9
Nc1ccccc1N1CCN(C(=O)c2ccccc2)CC1	9.6
O=C(CN(Cc1ccccc1Cl)C(=O)c1ccc(CN2CCOCC2)o1)NCC1CCCO1 (stereo not given)	15.9
Cc1ccc(CSCCNC(=O)c2ccc(Cl)c(S(=O)(=O)N3CCOCC3)c2)cc1	21.3
COC(=O)CCC(=O)c1oc2ccccc2c1N	-4.0
Cc1csc(NC(=O)c2cccn2C)n1	51.1*
Brc1ccc(CN2CCSCC2)cc1	10.8
Oc1c(CN2CCOCC2)cc(-c2ccccc2)cc1CN1CCOCC1	6.3
Cc1c(NC(=O)C2C3C=CC(C3)C2C(=O)O)c(=O)n(-c2ccccc2)n1C (stereo not given)	9.6
CN1CCN(C(=O)CSc2nc(-c3ccncc3)ccc2C#N)CC1	71.2*
COc1ccc(C2CC(c3cccs3)=Nc3ccccc3S2)cc1 (stereo not given)	15.2
COc1cc(S(=O)(=O)N(Cc2ccc(C)cc2)Cc2ccco2)ccc1-n1cnnn1	13.2
CC(=O)c1cccc(NC(=O)COc2ccccc2)c1	12.4
Cn1c(=O)c2c(nc(SCC(=O)O)n2Cc2cc3c(cc2Cl)OCO3)n(C)c1=O	12.2
SMILES	Yeast eIF2B
Cc1ccc(S(=O)(=O)N2CCCN(S(=O)(=O)c3ccc(C)cc3)CC2)cc1	-22.7
O=C(NCC1(c2ccccc2)CCCC1)C(=O)N1CCOCC1	-6.2
Oc1ccccc1-c1nnc(-c2ccc(C(F)(F)F)cc2)o1	52.8*
Cc1ccc(OCCCC(=O)Nc2ccc(S(=O)(=O)Nc3cc(C)on3)cc2)cc1	53.2*
CC(C)N(C#N)c1nc(N2CCOCC2)nc(N2CCOCC2)n1	16.5
CN(CC(=O)Nc1ccccn1)S(=O)(=O)c1ccc(Cl)cc1	-0.1
N#C/C(Cn1c[n+](NC(=O)Nc2ccccc2)cn1)=N/O	10.5
Brc1cnc(N2CCOCC2)nc1N1CCCCC1	30.2
Cc1cc2c(c(=O)n1CC1CCCO1)C(c1ccco1)C(C#N)=C(N)O2 (stereo not given)	64.4*
CCSc1nnc(-c2cccnc2)n1-c1ccc(Cl)c(C)c1	26.9
Cc1cc(C)n(C(=O)c2ccc(NC(=O)CC(C)C)cc2)n1	50.0*
COc1ccccc1N1CCN(C(c2cccs2)c2nnnn2C2CCCC2)CC1 (stereo not given)	22.7
C=CCn1c(SCc2ccc(C#N)cc2)nnc1-c1ccc(C)cc1	14.6
O=C(Nc1cccnc1)c1cc2nc(C3CC3)cc(C(F)(F)F)n2n1	-0.5
O=c1[nH]ncc(NCCCO)c1Cl	17.7
O=C(c1cc2nc(-c3ccc(F)cc3)cc(C(F)(F)F)n2n1)N1CCOCC1	5.7
Cc1ccc(S(=O)(=O)N(C)CCCC(=O)n2nc(C)cc2C)cc1	34.4
COC(=O)CSc1nc(-c2cccs2)ccc1C#N	26.1
CC1Cc2ccccc2N1C(=O)CSc1nnc2c(n1)[nH]c1ccc(F)cc12 (stereo not given)	2.4
CCN(CC)c1nc2ccccc2nc1-n1nc(C)cc1C	-46.8
Cc1ccc(C)c(N2CCN(S(=O)(=O)c3ccc4[nH]c(=O)c(=O)[nH]c4c3)CC2)c1	57.2*
Cc1cc(=O)oc2cc(OCC(=O)N3CCCc4ccccc43)ccc12	-7.3
Cc1ccc(OC(C)C(=O)Nc2ccc(S(=O)(=O)Nc3cc(C)on3)cc2)cc1 (stereo not given)	12.7
Cc1cc(S(=O)(=O)NC(C)C)ccc1OCC(=O)N1CCOCC1	19.2
Cc1cc(=O)oc2ccc(OCC(=O)N3CCc4ccccc43)cc12	50.1*
CC1CC(NS(=O)(=O)c2cccs2)CC(C)(C)C1 (stereo not given)	17.6
CCCC(=O)c1cc2ccccc2oc1=O	10.3
CCOc1ccc(NC(=O)CNC(=O)c2cn(-c3ccccc3OC)c(=O)c3ccccc23)cc1	26.2
